# From the EternaBench riboswitch data
# Tested on: MS2 coat protein
# Assay: apparent Kd, MS2 coat protein; higher = weaker binding; RNA-MaP array; FMN 200 µM where present
# Method in brief: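 Designs were transcribed by stalled E. coli RNA polymerase on Illumina sequencing-chip clusters. They were titrated with SNAP-549-labelled MS2 coat protein from 0.7 or 1.5 nM, doubling to 3 µM, in 100 mM Tris-HCl pH 7.5, 80 mM KCl, 4 mM MgCl2, BSA, DTT, yeast tRNA and Tween-20, without and then with constant ligand. The apparent Kd is the median of filtered per-cluster fits after normalisation of green signal to red-channel RNA signal and control-cluster median Fmax.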
# [1] = designed as: OFF switch for flavin mononucleotide, no ligand
# [2] = ligand present: flavin mononucleotide, designed as: OFF switch for flavin mononucleotide
# [3] = designed as: ON switch for flavin mononucleotide, no ligand
# [4] = ligand present: flavin mononucleotide, designed as: ON switch for flavin mononucleotide
Sequence,apparent Kd [1],apparent Kd [2],apparent Kd [3],apparent Kd [4]
AAGUUCUGUGAGAAGGCGCCCUUUGCGGUUGGGCGAGGAUAUCACAUGAGGAUCACCCAUGUCGGUGCAUCAGACAGCGUAUUU,810 nM,156 nM,–,–
AGUUCCUCCGCAGGAUAUGUGCUCUUUACCACAUGAGGAUCACCCAUGUCAGCCUACACGGCGAGACAGAAGGGUGGUGGUGCC,–,–,96 nM,157 nM
ACAAGAUCAGGAUAUACAUGAGGAUCACCCAUGUUUAUCAAAAAGGGACUUUCUUAAUGUAGAAGGGAUCUUGU,27.5 nM,83.9 nM,–,–
CAGCGAUAGCUGAACAAUCUAUCUGAGGAUAUUCAGAAUAAACAUGAGGAUCACCCAUGUAAUUGGGAGAAGGCAGAUAGAUUG,–,–,9.19 nM,5.48 nM
GGUACUCAAAGAGUACUUGGUCGAACAUGAGGAUCACCCAUGUAGGAUAUGCGAAGCAAGAAGUAGCAGAAGGGCAUGUGCAGC,17.7 nM,16.1 nM,–,–
UUGUUUCGUCAUUAACAUGAGGAUCACCCAUGUAAAGAACCAGAGGAUAUGCAUGUUUGAUUGUAGCAGAAGGCUGAUUGUUGU,–,–,35.8 nM,33.4 nM
AGCUGUGGCCGAGGAUAUCUAUCUCAAAUAACCGAAAUAUAAUCGGACAUGAGGAUCACCCAUGUAGAGAAGGCGGUCUCAGCA,14.5 nM,26.1 nM,–,–
GGUAGAAACAUUAACAUGAGGAUCACCCAUGUCAAAAGAAAUGAGGAUAUCGUCUACAAUGUAGAUGAGAAGGCAUGGUCUGCC,–,–,8.45 nM,6.84 nM
CUAUAUAAUACCUCAUGUACAUGAGGAUCACCCAUGUUAACUUAGGAUAUAUUUAUAUUAAUAAAGUAGAAGGAAGUACUAUUU,23.3 nM,19.4 nM,–,–
UAGAAGUCAGGAUAUCCUGCUCGUCACUUGCGUGAUGAGUAGGAGAAGGGACAUGAGGAUCACCCAUGUAAAGU,56.5 nM,63.9 nM,–,–
UUAACAUGAGGAUCACCCAUGUAUAGAUUGUUUAUUAGAAGUGAGGAUAUAUAUAAAAUUAGGUAGUAGAAGGCACUGGGUUUU,–,–,30.5 nM,31.9 nM
UGUCAGUAACAAGGAUAUUGGAGUUAAUGGCUACGAGAAGGUGUUACAUGAGGAUCACCCAUGUCCUCGCCUGUAGCAAGGACA,87.2 nM,567 nM,–,–
AAUGAGCAGUAGAAGGCAUGUCUACGGACAUGAGGAUCACCCAUGUUGUGAAUCCGAAAGGAGCGUGAGGAUAUACUGCUCUAA,–,–,85.6 nM,18.8 nM
GCAUGCAAGUAGAAGGACAGAUAUUUUGAUACUGUAGGAUAUGCAGAAUCAUAUCCACAUGAUAACAUGAGGAUCACCCAUGUA,11.6 nM,10 nM,–,–
GAGUGGUAAAGAGGAUAUGCAUUGUUAUUAAAUGCAGAAGGUUUUAACAUGAGGAUCACCCAUGUAGGACUAUUCCUGUGUUUC,–,–,14.8 nM,12.2 nM
UUAUACUGAGAGAAGGUUCAAACUACAUAUUGCAUACAUGAGGAUCACCCAUGUUGGUGAAUAAGAAAGGAUAUUUUACUGUAU,39.2 nM,27.9 nM,–,–
GGAGCACAUGAAUACAUGAGGAUCACCCAUGUCAAAAGAUAUGAGGAUAUGGAUCGGAAAACGAUCUAGAAGGCAUAGUGCUCC,–,–,28.8 nM,6.98 nM
GGAUGACAAAGUCAUCCAAUUCGAACAUGAGGAUCACCCAUGUAGGAUAUGCUACUCAAAGAGUAGCAGAAGGACAUGUGCCUU,31.7 nM,173 nM,–,–
AUACAACAUGAGGAUCACCCAUGUGAGGAUAUGCGAUACAUCAUCAUCAUCAUCAAUCGCAGAAGGCACAACAU,50.2 nM,55 nM,–,–
UGGUCAUCAUCAGGAUAUUAACGUGGGCUACAUUAAGAAGGGAUAGUGGGAGAGGAAGUGAAACAUGAGGAUCACCCAUGUUGU,–,–,13.5 nM,11.3 nM
UCAUGUUUAGAGGAUAUGAUUACUUUUGAGUAAUCAGAAGGCUAGACAUGAGGAUCACCCAUGUCAUAACAUGA,90 nM,112 nM,–,–

Sequence,apparent Kd [1],apparent Kd [2],apparent Kd [3],apparent Kd [4]
CCGCCACAUGAGGAUCACCCAUGUCAGGAUAUCUAUCAUAGCAUCGAAAGAUGCGGGUAGAGAAGGGACUAUCC,28.8 nM,32.2 nM,–,–
CGCGCGUCGACAGGAUAUACAGAUUGGCUCCGGUACAUGAGGAUCACCCAUGUAGAAGGGUCACGCACGGAUAGUACAUUAUUA,8.44 nM,28 nM,–,–
AGGUGCACAGGAUAUACAUGAGGAUCACCCAUGUGCCAACUGUGCGCUGGUCCUUUAUGUAGAAGGGUGCGUCC,22.1 nM,15.8 nM,–,–
UGAGCCUCGUGAGGAUAUACAUGAGGAUCACCCAUGUAAUAAGAUCAACGGAGGAAACUCCGAAUGUAGAAGGCACGAGGCUCA,40.9 nM,393 nM,–,–
GAAGCACAUGAGGAUCACCCAUGUGAGGAUAUCCGUCUGGUCCGGCCGGACCAGUACCGGAGAAGGCGCGUAAA,59.1 nM,42 nM,–,–
UCAUUUAUUACAGGAUAUGUUAGUAUACAGUUGUUUGGUUAUUACAUAAUAACAGAAGGGUAGAACAUGAGGAUCACCCAUGUA,–,–,244 nM,113 nM
AAACAUGUCCGAGGAUAUCUGAGAUCAUUUUCAAGAGAAGGCGGACAUGAGGAUCACCCAUGUCUCUCCUCAUCAACGCCAAAU,26.9 nM,51.7 nM,–,–
UAAUAUUUAUAAUAUUAUUACAUUAGAAGGCUAGACAUGUGGAUACAUGAGGAUCACCCAUGUAUAGAGGAUAUAGACAUAUAU,29.5 nM,79.9 nM,–,–
AUAAGGUUCUUCAAGGUGCUACAUGAGGAUCACCCAUGUGAGAGAAGGGCCCGUGGACUUGGAGGGUAGGAUAUCUCCAUGCGU,8.32 nM,10.1 nM,–,–
AUCAGCUCGUCAGGAUAUACGUCACUGCGUCAGCAGUGUGGUAAGACCACAUGAGGAUCACCCAUGUAGAAGGGACGAGCUGAU,7.94 nM,24.5 nM,–,–
AAAAGUUGGUAAGGAUAUCCCACAUUAUUCUGACCCGUGCAAGCUACAUGAGGAUCACCCAUGUGGGAGAAGGUGCGUUAAAGA,54.7 nM,64.6 nM,–,–
UGGAUGGUAUGAGGAUAUGCGCGCGACACGCGCGCAGAAGGCAUGUCAAUAGACAUGAGGAUCACCCAUGUAUUAUCCAUCCAA,–,–,201 nM,14.8 nM
CUCAGCUCGUGAGGAUAUACAACACUGCUUCGGCAGUGUAUUAAGAUCACAUGAGGAUCACCCAUGUAGAAGGCACGAGCUGAU,14.3 nM,246 nM,–,–
GGUGGACAUGAGGAUCACCCAUGUGAGGAUAUCGGCUGGUACGUGGUGGCUGGCAUCUCGAGAAGGCACAUAGU,80.1 nM,202 nM,–,–
UCCAGGUAAGGAUAUGGGCUGGACACCGGGUACGGCCAGCACCAGAAGGUACAUGAGGAUCACCCAUGUGUUCC,54.5 nM,274 nM,–,–
UCUCGACAUGAGGAUCACCCAUGUCAGGAUAUUGUAUUAGAGGUUUUUUACCUUAUAACAAGAAGGGAUGUGUG,22.9 nM,26.8 nM,–,–
AAAAAACAUGAGGAUCACCCAUGUAAAAAAAAUGGAGGAUAUUGGAAAAAAAAAAAAAAACGAGAAGGCUAAAAAA,–,–,84.4 nM,71.1 nM
CCAUCGAGUGUGAGGAUAUGCUGGUCCAUAGAUCAGCAGAAGGCACAUGAGGAUCACCCAUGUGGAGACGGUGG,41.7 nM,332 nM,–,–
UAAUUACAUGAGGAUCACCCAUGUGAGGAUAUGUCCAUAUUCGGCAAAUCGGAUAUGGACAGAAGGCACACCGG,56.3 nM,141 nM,–,–
GGUGGACAUGAGGAUCACCCAUGUGAGGAUAUCGGCUGGCUAGCGGCGGACGGCUGCUCGAGAAGGCGCAUUGU,90.6 nM,137 nM,–,–
GGUGGGUUGCUACCGGCACAUGAGGAUCACCCAUGUUUUGGGAAGGAUAUGGUACCUAUUUGGUACCAGAAGGUCCCGUUGGUG,–,–,330 nM,239 nM
